Data set [1] in a line: Stability/reactivity toward glutathione. The class given is physicochemical.
Data set [2] relates to BJeLR (expressing HRAS^G12V). Conditions: for increase in activity compared to 2a: BJeLR.
For data set [3], the system named is BJeH-LT (isogenic to BJeLR without HRAS^G12V). The data set can be described thus: Cell viability counterscreen in isogenic BJeH-LT cells. The class given is cell-based. The following applies: read-out: IC50 BJeH-LT. An outline of the steps:
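IC50 measured in BJeH-LT cells, the isogenic partner of BJeLR lacking mutant HRAS; each reported value is the mean of experiments run in triplicate.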
In general terms: The purpose of a counterscreen is to sort out artefacts and off-target activity.

Data set [4] relates to BJeLR (expressing HRAS^G12V). The data set can be described thus: cells. Conditions: read-out: IC50 BJeLR.
For data set [5], the system named is DRD (expressing HRAS^G12V with alternative oncogenic constructs). As to the kind of experiment: Cell viability in DRD cells. The class given is cell-based.
The test system of data set [6] is BJeLR (expressing HRAS^G12V). Conditions: cited from earlier work.

Values after ≈ are worked out from the molar mass of the structure shown. Where two headings read alike, the source gives them in different places. Bounds are passed on as bounds.

Broadly, the solubility is how much of the substance goes into solution per volume. Higher therefore signals a readily soluble substance. In the case of `COc1ccc(N(C(=O)CCl)C(C(=O)NCCc2ccccc2)c2cccs2)cc1Cl` (stereo not shown) [Compound 1a], the GSH adduct observed in data set [1] (48 hours incubation in PBS/DMSO (1/2) at room temperature, GSH 5 mM) is reported as 20%. The “time in which formation of the GSH adduct was observed” value in data set [1] (base (triethylamine) added) was 1 h. In the data set “Aqueous solubility”, this molecule showed a solubility of less than 1 µM.
As for `COc1ccc(N(C(=O)CCl)C(C(=O)NCCc2ccccc2)c2nc(C)cs2)cc1Cl` (stereo not shown) [Compound 1k], the “activity in the cell assays (in words)” value in data set [2] is “inactive”.
In turn, `COc1ccc(N(C(=O)CCl)C(C(=O)NCS(=O)(=O)c2ccc(C)cc2)c2cccs2)cc1Cl` (stereo not shown) [Compound 1q] had a solubility in “Aqueous solubility” of 16 µM (≈ 8.66 µg/mL).
In the case of `COc1ccc(N(C(=O)CCl)C(C(=O)NCn2nnc3ccccc32)c2cccs2)cc1Cl` (stereo not shown) [Compound 1r], in the data set “Aqueous solubility” (compared to 1a), the “aqueous solubility (in words)” value is on record as “did not improve solubility”.
What is called IC50 is the concentration that inhibits the measured activity by half. Consider `O=C(c1n[nH]cc1[N+](=O)[O-])N1CCN(C(c2ccccc2)c2ccccc2)CC1` [Compound 2h], for which the IC50 in data set [3] and in data set [4] was more than 20 µg/mL throughout.
In the case of `Cn1cc([N+](=O)[O-])c(C(=O)N2CCN(C(c3ccccc3)c3ccccc3)CC2)n1` [Compound 2i], the IC50 in data set [3] and in data set [4] was more than 20 µg/mL each time.
As to `Cn1ncc([N+](=O)[O-])c1C(=O)N1CCN(C(c2ccccc2)c2ccccc2)CC1` [Compound 2j], the IC50 in data set [3] and in data set [4] was more than 20 µg/mL each time.
Consider `O=C(c1cc([N+](=O)[O-])ccn1)N1CCN(C(c2ccccc2)c2ccccc2)CC1` [Compound 2k], for which the “activity in the cell assays (in words)” value in data set [2] is recorded as “weak inhibitor”.
For the molecule `Cc1ccc(C(=O)N2CCN(C(c3ccccc3)c3ccccc3)CC2)c([N+](=O)[O-])c1` [Compound 2l], the IC50 in data set [3] and in data set [4] was more than 20 µg/mL throughout. Moreover, the “activity in the cell assays (in words)” value in data set [2] was “inactive”.
For `O=C(c1ccc([N+](=O)[O-])o1)N1CCN(C(c2ccccc2)c2ccccc2)CC1` [Compound 2m], the “activity in the cell assays (in words)” value in data set [2] was “inactive”. Further, in data set [4], the IC50 is more than 20 µg/mL.
For `Cc1onc(C(=O)N2CCOCC2)c1[N+](=O)[O-]` [Compound 2n], the IC50 in data set [3] and in data set [4] was more than 20 µg/mL each time. The “activity in the cell assays (in words)” value in data set [2] was “inactive”.
Take `Cc1onc(C(=O)NCc2ccc(F)cc2)c1[N+](=O)[O-]` [Compound 2o]: the IC50 in data set [3] and in data set [4] was more than 20 µg/mL each time. In data set [2], the “activity in the cell assays (in words)” value is “inactive”.
On to `CCC(=O)N1CCN(C(=O)c2noc(C)c2[N+](=O)[O-])CC1` [Compound 2p], for which the IC50 in data set [3] and in data set [4] was more than 20 µg/mL in each case. Moreover, in data set [2], the “activity in the cell assays (in words)” value was “inactive”.
Regarding `COc1ccccc1N1CCN(C(=O)c2noc(C)c2[N+](=O)[O-])CC1` [Compound 2q], the IC50 in data set [3] and in data set [4] was more than 20 µg/mL each time. The “activity in the cell assays (in words)” value in data set [2] is “inactive”.
In the case of `Cc1onc(C(=O)N2CCN(Cc3ccccc3)CC2)c1[N+](=O)[O-]` [Compound 2r], the IC50 in data set [3] and in data set [4] was more than 20 µg/mL throughout. The “activity in the cell assays (in words)” value in data set [2] was “eliminate activity”.
In the case of `Cc1onc(C(=O)NCCNC(c2ccccc2)c2ccccc2)c1[N+](=O)[O-]` [Compound 2t], in data set [3], the IC50 is more than 20 µg/mL.
Consider `Cc1onc(C(=O)N2CCN(C(c3ccccn3)c3ccccn3)CC2)c1[N+](=O)[O-]` [Compound 2u], for which the IC50 in data set [3] and in data set [4] was more than 20 µg/mL throughout. For the same molecule, in data set [2], the “activity in the cell assays (in words)” value is “inactive”.
Turning to `Cc1onc(C(=O)N2CCN(C(c3ccncc3)c3ccncc3)CC2)c1[N+](=O)[O-]` [Compound 2v], the IC50 in data set [3] and in data set [4] was more than 20 µg/mL each time. Moreover, the “activity in the cell assays (in words)” value in data set [2] was “inactive”.
With `Cc1onc(C(=O)N2CCN(C(c3ccc(F)cc3)c3ccc(F)cc3)CC2)c1[N+](=O)[O-]` [Compound 2w], in data set [2], the “increase in activity compared to 2a” value is 5 fold.
For the molecule `Cc1onc(C(=O)N2CCN(C(c3ccc(Cl)cc3)c3ccc(Cl)cc3)CC2)c1[N+](=O)[O-]` [Compound 2y], the “selectivity for the DRD vs the BJeH cell line” value in data set [5] (DRD (HRAS^G12V) vs BJeH (non expressing HRAS^G12V)) stood at 6 fold. Moreover, the “increase in activity compared to the hit compound 2a” value in data set [5] (DRD cell line) worked out at 16 fold. The “increase in activity compared to 2a” value in data set [2] worked out at 14 fold.
As for `COC(=O)c1ccc(C2c3[nH]c4ccccc4c3C[C@@H](C(=O)OC)N2C(=O)CCl)cc1` (stereo partly shown) [RSL3], the “selectivity vs BJeH-LT” value in data set [6] (BJeLR vs BJeH-LT) is given as “approximately 8 fold”. Besides, the IC50 in data set [6] (read-out: IC50 in BJeLR, BJeLR) is 100 nM.

The values above are taken from PMC3528973 (Bioorganic & medicinal chemistry letters, 2011).
